Reference: ChEMBL document CHEMBL1122650, “Synthesis and central nervous system properties of 2-[(alkoxycarbonyl)amino]-4(5)-phenyl-2-imidazolines” (J Med Chem, 1984)
Activity calls are given as the source filed them. The rule behind the calls is not given here.

Key:
Mus musculus [1] = species: Mus musculus; test: Compound was evaluated for maximal electroshock antagonism (MES) against mice; format: functional
How it was run: (§1)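 Male HLa (ICR) BR mice, groups of eight to ten, dosed ip (aqueous solution) 15 min before transcorneal electroshock (50 mA, 0.2 s). End point: abolition of tonic hind-limb extension; quantal ED50 by Litchfield-Wilcoxon.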

Mus musculus [2] = species: Mus musculus; test: Righting ability was determined in mice after rapid rolling (aroused); format: functional
How it was run: (§2)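 Male Simonsen (ICR) fBR mice, 18-24 g, groups of ten, dosed with aqueous compound. Righting ability checked before (unaroused) and after (aroused) rapid rolling in the hand; ED50 by Litchfield-Wilcoxon method.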

[3] = Lethal dose in mouse, in groups of ten; format: toxicity, organism-based; conditions: in vivo
Mus musculus [4] = species: Mus musculus; test: Righting ability was determined in mice before rapid rolling (unaroused); format: functional; how it was run: as §2
Mus musculus [5] = species: Mus musculus; test: Mouse behavior activity was determined;D= Depressant; format: functional, organism-based
How it was run: (§3)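 Male Simonsen (ICR) fBR mice, 18-24 g, groups of three, given 3, 10, 30, 100, 300 or 1000 mg/kg ip as aqueous solution and observed for behavioral profile; deaths followed up to 7 days.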

Mus musculus [6] = species: Mus musculus; test: Evaluated for antagonism of reserpine induced hypothermia; format: functional
How it was run: (§4)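 Male HLa (ICR) BR mice, 18-24 g, in groups of eight; reserpine 5 mg/kg ip given 2 h before oral test compound as aqueous solution. Rectal temperature taken hourly; 1-4-h hypothermia assessed by analysis of variance.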

[7] = HPLC capacity factor (k'); format: ADME
Mus musculus [8] = species: Mus musculus; test: Evaluated for antagonism of reserpine induced hypothermia;I= Inactive; format: functional, organism-based; how it was run: as §4
Mus musculus [9] = species: Mus musculus; test: Mouse behavior activity was determined; Dwk=Depressant Weak; format: functional, organism-based; how it was run: as §3
Mus musculus [10] = test: Evaluated in vivo for reserpine hypothermia after oral administration in mouse. Minimum active dose was reported; Inactive; format: functional, organism-based; how it was run: as §4
Mus musculus [11] = species: Mus musculus; test: Righting ability was determined in mice […] rapid rolling (aroused); format: functional; how it was run: as §2
Mus musculus [12] = species: Mus musculus; test: Mouse behavior activity was determined; S-D=Stimulant-Depressant; format: functional, organism-based; how it was run: as §3
Mus musculus [13] = species: Mus musculus; test: Compound was evaluated for maximal electroshock antagonism (MES) against mice; Inactive; format: functional, organism-based; how it was run: as §1

| SMILES | ED50 (Mus musculus [1]) | LD50 [3] | Mouse behavior activity (Mus musculus [5]) | Log k' [7] | ED50 (Mus musculus [13]) | other results |
| --- | --- | --- | --- | --- | --- | --- |
| COC(=O)NC1=NC(c2ccccc2F)CN1 (stereo not drawn) | 54 mg/kg | 255 mg/kg | Depressant | – | – | Loss of righting reflex (Mus musculus [2]): 234 mg/kg; Loss of righting reflex (Mus musculus [4]): 210 mg/kg; HYPO (Mus musculus [6]): <0.5 mg/kg |
| COC(=O)NC1=NC(c2c(Cl)cccc2Cl)CN1C (stereo not drawn) | – | – | – | – | – | HYPO (Mus musculus [6]): <0.5 mg/kg |
| COC(=O)NC1=NC(c2cc(Cl)cc(Cl)c2)CN1C (stereo not drawn) | 44 mg/kg | – | – | – | – | – |
| COC(=O)NC1=NC2c3ccccc3CC2N1 (stereo not drawn) | 44 mg/kg | 700 mg/kg | – | -1.14 | – | HYPO (Mus musculus [8]): inactive; Mouse behavior activity (Mus musculus [9]): Depressant Weak |
| COC(=O)NC1=NC(c2ccccc2)CN1Cc1ccccc1 (stereo not drawn) | 100 mg/kg | 200 mg/kg | – | 1.25 | – | HYPO (Mus musculus [8]): inactive; Mouse behavior activity (Mus musculus [9]): Depressant Weak |
| COC(=O)NC1=NC(c2cc(F)ccc2F)CN1 (stereo not drawn) | 49 mg/kg | > 300 mg/kg | – | -0.08 | – | Mouse behavior activity (Mus musculus [9]): Depressant - weak; HYPO (Mus musculus [6]): <0.5 mg/kg |
| COC(=O)NC1=NC(c2ccccc2F)CN1C (stereo not drawn) | 74 mg/kg | 254 mg/kg | – | 0.14 | – | ED50 (Mus musculus [10]): inactive; Mouse behavior activity (Mus musculus [9]): Depressant Weak |
| COC(=O)NC1=NC(c2cccc(OC)c2)CN1C (stereo not drawn) | 128 mg/kg | 250 mg/kg | Depressant | 0.18 | – | Loss of righting reflex (Mus musculus [4]): 100 mg/kg; Loss of righting reflex (Mus musculus [11]): 144 mg/kg; HYPO (Mus musculus [6]): >20 mg/kg |
| CCOC(=O)NC1=NCC2c3ccccc3CCN12 (stereo not drawn) | – | 200 mg/kg | – | – | – | HYPO (Mus musculus [8]): inactive; Mouse behavior activity (Mus musculus [12]): Stimulant-Depressant |
| CCCOC(=O)NC1=NC(c2ccccc2F)CN1C (stereo not drawn) | 23 mg/kg | – | – | 0.87 | – | – |
| COC(=O)NC1=NCC(c2ccccc2)N1C (stereo not drawn) | – | 200 mg/kg | – | – | inactive | Mouse behavior activity (Mus musculus [12]): Stimulant-Depressant |
| CCN1CC(c2ccccc2)N=C1NC(=O)OC (stereo not drawn) | 66 mg/kg | 117 mg/kg | Depressant | 0.39 | – | Loss of righting reflex (Mus musculus [4]): 84 mg/kg |
| COC(=O)NC1=NC(c2cccc(Cl)c2)CN1C (stereo not drawn) | 100 mg/kg | 300 mg/kg | Depressant | 0.53 | – | Loss of righting reflex (Mus musculus [4]): 200 mg/kg |
| COC(=O)NC1=NC(c2ccccc2Br)CN1 (stereo not drawn) | 62 mg/kg | – | – | 0.47 | – | – |
| COC(=O)NC1=NCC2c3ccccc3CCN12 (stereo not drawn) | – | 200 mg/kg | Depressant | – | – | – |
| COC(=O)NC1=NC(c2ccc3c(c2)OCO3)CN1 (stereo not drawn) | – | 200 mg/kg | – | -0.14 | inactive | HYPO (Mus musculus [8]): inactive |
| COC(=O)NC1=NC(c2ccccc2-c2ccccc2)CN1 (stereo not drawn) | – | 200 mg/kg | Depressant | 1.06 | – | Loss of righting reflex (Mus musculus [4]): 70 mg/kg; HYPO (Mus musculus [6]): >20 mg/kg |
| COC(=O)NC1=NC(c2cc(C)ccc2C)CN1 (stereo not drawn) | ~100 mg/kg | 700 mg/kg | – | 0.58 | – | HYPO (Mus musculus [8]): inactive; Mouse behavior activity (Mus musculus [9]): Depressant - weak |
| CN(C)CCC=C1c2ccccc2COc2ccccc21 [DOXEPIN] | 16 mg/kg | 50 mg/kg | Depressant | – | – | Loss of righting reflex (Mus musculus [4]): 40 mg/kg; Loss of righting reflex (Mus musculus [11]): 43 mg/kg |

| SMILES | ED50 (Mus musculus [1]) | LD50 [3] | Mouse behavior activity (Mus musculus [5]) | Log k' [7] | ED50 (Mus musculus [13]) | other results |
| --- | --- | --- | --- | --- | --- | --- |
| COC(=O)NC1=NC(c2ccc(C(F)(F)F)cc2)CN1 (stereo not drawn) | – | 700 mg/kg | – | 0.56 | inactive | ED50 (Mus musculus [10]): inactive; Mouse behavior activity (Mus musculus [9]): Depressant - weak; HYPO (Mus musculus [6]): >20 mg/kg |
| COC(=O)NC1=NC(c2ccc(C(C)C)cc2)CN1 (stereo not drawn) | – | 500 mg/kg | – | 0.99 | inactive | HYPO (Mus musculus [8]): inactive; Mouse behavior activity (Mus musculus [9]): Depressant - weak |
| CCOC(=O)NC1=NC(c2cccc(C)c2C)CN1C (stereo not drawn) | 70 mg/kg | 300 mg/kg | Depressant | 1.02 | – | HYPO (Mus musculus [8]): inactive; Loss of righting reflex (Mus musculus [4]): 41 mg/kg; Loss of righting reflex (Mus musculus [11]): 66 mg/kg |
| CCOC(=O)NC1=NC(c2ccc(F)cc2)CN1C (stereo not drawn) | 100 mg/kg | 200 mg/kg | – | 0.48 | – | Mouse behavior activity (Mus musculus [12]): Stimulant-Depressant; HYPO (Mus musculus [6]): <0.5 mg/kg |
| CCOc1ccccc1C1CN=C(NC(=O)OC)N1 (stereo not drawn) | – | 700 mg/kg | Depressant | 0.55 | inactive | Loss of righting reflex (Mus musculus [2]): 125 mg/kg; HYPO (Mus musculus [8]): inactive; Loss of righting reflex (Mus musculus [4]): 155 mg/kg |
| COC(=O)NC1=NC(C)(c2ccccc2)CN1 (stereo not drawn) | – | – | – | – | inactive | – |
| COC(=O)NC1=NC(c2cc(OC)cc(OC)c2)CN1 (stereo not drawn) | – | 300 mg/kg | – | 0.1 | inactive | HYPO (Mus musculus [8]): inactive; Mouse behavior activity (Mus musculus [9]): Depressant - weak |
| COC(=O)NC1=NC(Cc2ccccc2)CN1 (stereo not drawn) | – | – | – | 0.12 | – | – |
| CN1C(N)=NCC1c1cccc(Cl)c1 (stereo not drawn) | – | – | – | – | inactive | – |
| CN1CC(c2c(Cl)cccc2Cl)N=C1N (stereo not drawn) | – | – | – | – | inactive | – |
| CCOc1ccccc1OCC1CNCCO1 (stereo not drawn) [VILOXAZINE] | 17 mg/kg | 200 mg/kg | – | – | – | Mouse behavior activity (Mus musculus [12]): Stimulant-Depressant |
| COC(=O)NC1=NCC2(CCc3ccccc32)N1C (stereo not drawn) | – | 300 mg/kg | – | 0.48 | inactive | ED50 (Mus musculus [10]): inactive; Mouse behavior activity (Mus musculus [9]): Depressant Weak |
| CC(C)OC(=O)NC1=NC(c2cccc(Cl)c2)CN1 (stereo not drawn) | 79 mg/kg | – | – | 0.95 | – | – |
| CCOC(=O)NC1=NC(c2cc(C)ccc2C)CN1 (stereo not drawn) | – | – | – | 0.88 | inactive | – |
| COC(=O)NC1=NCC(c2c(Cl)cccc2Cl)N1C (stereo not drawn) | 22 mg/kg | – | – | 0.54 | – | – |
| CC(C)COC(=O)NC1=NC(c2ccccc2)CN1C (stereo not drawn) | 70 mg/kg | 247 mg/kg | Depressant | 1.15 | – | Loss of righting reflex (Mus musculus [4]): 41 mg/kg; Loss of righting reflex (Mus musculus [11]): 76 mg/kg; HYPO (Mus musculus [6]): >20 mg/kg |
| COC(=O)NC1=NC(c2cccc(OC)c2)CN1 (stereo not drawn) | – | 700 mg/kg | Depressant | -0.07 | inactive | Loss of righting reflex (Mus musculus [2]): 197 mg/kg; HYPO (Mus musculus [8]): inactive; Loss of righting reflex (Mus musculus [4]): 182 mg/kg |
| COC(=O)NC1=NC(c2cccc(C)c2)CN1C (stereo not drawn) | 89 mg/kg | 475 mg/kg | Depressant | 0.49 | – | Loss of righting reflex (Mus musculus [4]): 90 mg/kg; Loss of righting reflex (Mus musculus [11]): 149 mg/kg |
| COC(=O)NC1=NC(c2ccccc2C)CN1C (stereo not drawn) | 68 mg/kg | 200 mg/kg | Depressant | 0.37 | – | – |
